How the values were obtained:
Type in all cases: binding
PRMT1-SAH complex [1] = target: T1, PRMT1-SAH complex (Rattus norvegicus, UniProt Q63009); assay: Stopped-flow dissociation from PRMT1-SAH; details: 100 μM SAH
Outline: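 Trapping experiment using rat His-PRMT1. 0.4 μM fluorescein-labelled H4 peptide (H4FLme1 or H4FLme2) was premixed with 2 μM PRMT1 and 100 μM SAH, then rapidly mixed with 50 μM unlabelled H4(1–20). Fluorescence recovery read at ex 495 nm, 510 nm long-pass emission; 4–6 injections averaged; double-exponential fit.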

PRMT1-SAH complex [2] = target: T1, PRMT1-SAH complex; assay: Stopped-flow association with PRMT1-SAH
Outline: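 His-tagged rat PRMT1 expressed in E. coli and Ni-resin purified. PRMT1 (2, 4, 6 μM) was preincubated with 100 μM SAH, then rapidly mixed with 0.4 μM fluorescein-labelled H4 peptide. Fluorescence quench read at ex 495 nm, 510 nm long-pass emission; 4–6 shots averaged. Traces fit double-exponential; kobs versus PRMT1 fit to two-step model for k1, k−1, k2, k−2.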

PRMT1 = PRMT1 (Rattus norvegicus, UniProt Q63009); assay: Stopped-flow dissociation from PRMT1; details: compared with second phase in methylation course
PRMT1, sequence (Q63009 whole entry): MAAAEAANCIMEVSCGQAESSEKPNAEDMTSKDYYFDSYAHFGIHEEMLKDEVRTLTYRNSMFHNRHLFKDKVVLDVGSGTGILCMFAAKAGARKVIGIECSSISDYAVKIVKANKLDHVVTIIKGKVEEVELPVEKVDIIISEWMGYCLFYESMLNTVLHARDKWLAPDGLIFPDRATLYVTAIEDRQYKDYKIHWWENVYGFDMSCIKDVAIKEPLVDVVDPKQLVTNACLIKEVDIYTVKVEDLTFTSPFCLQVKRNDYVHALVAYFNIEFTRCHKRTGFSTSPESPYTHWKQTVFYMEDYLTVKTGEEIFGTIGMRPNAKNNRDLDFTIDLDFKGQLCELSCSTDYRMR

T1 sequence (Q63009 whole entry, one chain of several): as the sequence (Q63009 whole entry) above

| Substance | koff from PRMT1-SAH relative to apo-PRMT1 (PRMT1-SAH complex [1]) | Observed first-order rate constant for binding (kobs) (PRMT1-SAH complex [2]; 2 μM PRMT1 in presence of the cofactor) | Association rate constant with PRMT1-SAH relative to apo PRMT1 (PRMT1-SAH complex [2]; 100 μM SAH) | k2 + k−2 (plateau of the slow phase) (PRMT1-SAH complex [2]; two-step binding model (eq 5), 100 μM SAH, 30°C) | Dissociation rate constant relative to slow-phase (methylation) rate constants (PRMT1) |
| --- | --- | --- | --- | --- | --- |
| Ac-SGRme1GKGGKGDpr(FL)GKGGAKRHRK [H4FLme1] | about three-fold lower | 248 ± 3 s⁻¹ | two-fold higher | 36 ± 2 s⁻¹ | several thousand-fold larger |
| Ac-SGRme2GKGGKGDpr(FL)GKGGAKRHRK [H4FLme2] |  |  |  |  | several thousand-fold larger |
